This passage reports Ratio and MIC results from ChEMBL document CHEMBL4477187, “Macrolides from a Marine-Derived Fungus, Penicillium meleagrinum var. viridiflavum, Showing Synergistic Effects with Fluconazole against Azole-Resistant Candida albicans” (2016).

In brackets after ≈: the same amount, converted by molar mass.

Holding throughout (format): functional
In experiment [1] the test system is Candida albicans. In words: Antifungal activity against fluconazole/itraconazole/voriconazole-resistant Candida albicans clinical isolate J2-36 assessed as fractional inhibitory concentration in presence of fluconazole incubated for 48 hrs by checkerboard microdilution assay. Put shortly: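 FICA per test compound = MIC in combination with fluconazole / MIC alone. Clinical isolate incubated 48 h at 37 °C. Each MIC = lowest concentration giving ≥90% growth reduction versus drug-free control.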

The subject of experiment [2] is Candida albicans. In words: Antifungal activity against fluconazole/itraconazole/voriconazole-resistant Candida albicans clinical isolate J2-36 incubated for 48 hrs by microdilution assay. The note with it: isolate J2-36, 48 h. Put shortly: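 Clinical isolate grown 48 h at 37 °C with test compound alone, tested up to […] μg/mL. MIC read as lowest concentration giving ≥90% growth reduction versus drug-free control.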

The subject of experiment [3] is Candida albicans. Kind of experiment: Antifungal activity against fluconazole/itraconazole/voriconazole-resistant Candida albicans clinical isolate J2-36 incubated for 48 hrs in presence of fluconazole by checkerboard microdilution assay. The note with it: isolate J2-36, 48 h. In short, it runs like this:
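Test compound combined with fluconazole against the clinical isolate, 48 h at 37 °C. Combination MIC taken as lowest concentration giving ≥90% growth reduction versus drug-free control.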
A general note: Dilution methods test growth across graded concentrations, often in twofold steps.

As usually defined, the MIC is the least concentration at which growth counts as inhibited. With `CCC[C@H](O)C[C@@H]1CC[C@H](C)CCCCC(=O)N(C)[C@@H](Cc2ccc(OCCO)cc2)C(=O)O1`, in the experiment on Candida albicans [1], the Ratio worked out at 0.0078. Besides, the values for the MIC in the experiment on Candida albicans [2] and in the experiment on Candida albicans [3] were 1 µg/mL (≈ 2.09 µM) and 0.0078 µg/mL, respectively.

Regarding `OC(Cn1cncn1)(Cn1cncn1)c1ccc(F)cc1F` [FLUCONAZOLE], the MIC against Candida albicans [2] was > 64 µg/mL.

For `CCCCC[C@@H]1CC[C@H](C)CCCCC(=O)N(C)[C@@H](Cc2ccc(OCCO)cc2)C(=O)O1`, in the experiment with Candida albicans [1], the Ratio is listed as 0.00078. Moreover, the MIC against Candida albicans [2] is 2 µg/mL (≈ 4.33 µM); in the experiment on Candida albicans [3], 0.0016 µg/mL.

For `C[C@@H]1CCCCC(=O)N(C)[C@@H](Cc2ccc(OCCO)cc2)C(=O)O[C@H](C[C@H](C)O)CC1`, the Ratio with Candida albicans [1] was 0.0039. Further, the MIC in the experiment with Candida albicans [2] is 8 µg/mL (≈ 17.8 µM); in the experiment on Candida albicans [3], 0.031 µg/mL.

Take `CCCCCCC[C@@H]1CC[C@H](C)CCCCC(=O)N(C)[C@@H](Cc2ccc(OCCO)cc2)C(=O)O1`: in the experiment on Candida albicans [1], the Ratio is on record as <0.016. The MIC with Candida albicans [2] was > 32 µg/mL; in the experiment on Candida albicans [3], 0.5 µg/mL.

Turning to `CCCCC[C@@H]1CC[C@H](C)CCCCC(=O)N(C)[C@@H](Cc2ccc(OCC=C(C)C)cc2)C(=O)O1`, the Ratio with Candida albicans [1] is <0.031. The MIC against Candida albicans [2] is > 32 µg/mL; with Candida albicans [3], 1 µg/mL.

As to `CCC[C@@H]1CC[C@H](C)CCCCC(=O)N(C)[C@@H](Cc2ccc(OCCO)cc2)C(=O)O1`, the Ratio in the experiment on Candida albicans [1] is reported as 0.0078. For the same compound, the results for the minimum inhibitory concentration (MIC) in the experiment on Candida albicans [2] and in the experiment on Candida albicans [3] were 16 µg/mL (≈ 36.9 µM) and 0.125 µg/mL, respectively.

Take `CCC[C@H](O)C[C@@H]1CC[C@H](C)CCCCC(=O)N(C)[C@@H](Cc2ccc(OCC(O)C(C)(C)O)cc2)C(=O)O1` (some centres not stated): the Ratio with Candida albicans [1] is given as <0.016. Also, the MIC was > 32 µg/mL in the experiment on Candida albicans [2] and 0.5 µg/mL with Candida albicans [3].
